# Screening results: PubChem, The Scripps Research Institute Molecular Screening Center
# OX1R antag-1 – blocks the human orexin 1 receptor; O43613; OX1R-expressing cells, FRET antagonist read-out; inhibition, % at 6.6 µM; hit rate 1.8% among 330,000; AID 485270; in the data active means inhibition mostly above about 38%, no sharp cut-off; inactive means mostly below about 40%;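 further: 0% = agonist challenge alone and 100% = reference antagonist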
# Target sequence (O43613 whole entry, looked up): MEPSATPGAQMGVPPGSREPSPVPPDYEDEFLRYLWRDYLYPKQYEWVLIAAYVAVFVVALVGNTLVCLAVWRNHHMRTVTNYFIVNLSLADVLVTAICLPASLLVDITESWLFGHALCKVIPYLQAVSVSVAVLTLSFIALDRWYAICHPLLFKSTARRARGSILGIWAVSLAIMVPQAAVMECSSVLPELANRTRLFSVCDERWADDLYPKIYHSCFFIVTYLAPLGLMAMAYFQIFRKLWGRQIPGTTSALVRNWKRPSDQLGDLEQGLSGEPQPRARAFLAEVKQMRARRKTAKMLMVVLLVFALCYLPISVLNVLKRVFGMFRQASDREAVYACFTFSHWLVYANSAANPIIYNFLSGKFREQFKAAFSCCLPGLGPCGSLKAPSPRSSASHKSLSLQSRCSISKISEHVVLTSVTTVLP
# TAAR1 antag – human TAAR1 antagonism; hit rate 1.5% among 360,000; Q96RJ0; AID 624466; inhibition, % at 3 µM; CHO RD-HGA16 TAAR1, Fluo-8 calcium fluorescence, antagonist;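 active means inhibition above a per-plate cutoff, the mean inhibition of test compounds on that plate plus 3 SD, cut at about 49% in these data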;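 further: 0% = DMSO plus EC80 beta-PEA response and 100% = DMSO alone without agonist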
#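 Test system – hTAAR1-expressing CHO RD-HGA16 cells, Gα16-coupled · Reagent – β-PEA at EC80 concentration, post-compound challenge · Compound dosing – 3 µM, single point · Timing – 140 s kinetic read after compound, 140 s after agonist · Detection – Fluo-8 intracellular calcium dye fluorescence, real-time kinetic reads · Control set – DMSO and EC80 PEA controls · Repeats – n of 1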
# OX1R antag-2 – human HCRTR1 antagonism; AID 434989; CHO/OX1R cells, Fluo-8 calcium fluorescence, orexin A; hit rate 0.43% among 330,000; inhibition, % at 5 µM;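 active means inhibition above its plate's threshold, mean inhibition of all tested compounds on the plate plus 3 SD, cut at about 37% in these data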;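 further: 0% = orexin A challenge wells and 100% = SB-334867-A antagonist wells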
# TAAR1 ag – agonists of human TAAR1; activation, % at 3 µM; CHO RD-HGA16 TAAR1, Fluo-8 calcium fluorescence; vehicle wells 0%, saturating PEA agonist 100%; Q96RJ0; AID 624467; hit rate 0.99% among 360,000;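 active means activation above the mean activation of all test compounds in the run plus 3 SD, cut at about 38% in these data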
#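 System: CHO RD-HGA16 cells carrying human TAAR1 plus Gα16; Incubation: 17-24 h seeding, 75 min 37 °C dye, 30 min RT; Measured by: Fluo-8 fluorescence, 5 s baseline then 140 s kinetic read; Control set: DMSO and PEA EC100; Replication: single well for each compound.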
# CHO parental Ca – counter-screen: ATP calcium response change in parental CHO cells. parental CHO-K1, ATP-induced calcium, Fluo-8 fluorescence. inhibition, % at 5.6 µM. hit rate 0.63% among 330,000;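 active means inhibition above that plate's mean sample inhibition plus 3 SD, cut at about 26% in these data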;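 further: 0% = ATP-challenged DMSO wells and 100% = DMSO wells without ATP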
#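 Material: Parental CHO cells | Reagent: ATP | Compound dosing: Single nominal dose of 5.6 µM per compound | Detection: Intracellular calcium via Fluo-8 no-wash fluorescent dye | Read-out: % inhibition of ATP-induced calcium mobilization | Benchmarks: Low control ATP plus DMSO, high control DMSO only | Replicates: Singlicate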
# GPR7 antagonist – antagonists of human GPR7 (neuropeptides B/W receptor 1); P48145; GPR7-expressing cells, fluorescence antagonist assay; inhibition, % at 4.4 µM; hit rate 1.1% among 290,000; AID 1861; in the data active means inhibition above about 16%, passing the limit was not always enough;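 further: cells stimulated with the agonist NPW; 0% = agonist with vehicle and 100% = vehicle without agonist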
# Numbers without * were called inactive; · = no result given. This is a sample that favours compounds with a hit; in the whole collection about 4.6% have one here.
SMILES,OX1R antag-1,TAAR1 antag,OX1R antag-2,TAAR1 ag,CHO parental Ca,GPR7 antagonist
c1ccc(CNc2nc(NCCOc3ccccc3)c3sccc3n2)cc1,·,94.6*,·,58.8*,·,·
Cc1cc(Oc2cccc3c2S(=O)(=O)N([C@H](C)c2ccccc2)C[C@@H](COCc2ccccc2)O3)cc(C)c1C,·,1.8,·,2.9,·,·
Cn1nc(C(F)(F)F)c(-c2ccc(Br)cc2)c1NC(=O)Nc1ccc(F)cc1F,23.6,27.9,46.2*,9.3,32.8,-12.5
Cn1cc([N+](=O)[O-])c(C(=O)Nc2ccc(C(=O)N3CCCCC3)cc2)n1,73.3*,2.1,-16.3,1.5,-10.0,-3.1
CSc1nnc(C)c(/C=C/Nc2ccc(F)cc2)n1,23.2,32.0,-17.5,67.7*,-2.2,-3.7
COC(=O)C1=C(C)N(C)C(=NCc2ccc(OC)cc2)NC1c1ccc(C(F)(F)F)cc1 (centres undefined),·,5.6,·,11.8,·,·
CCOc1ccccc1NC(=O)C1CCCN(S(=O)(=O)c2cccc3cccnc23)C1 (centres undefined),38.2*,15.7,-22.9,4.5,-32.0,-9.4
Cc1c(C(=O)NCc2ccc(C(C)C)cc2)sc(=O)n1Cc1ccc(S(=O)(=O)N(C)C)cc1,·,37.8,·,10.5,·,·
COc1cccc(C(C)(O)c2nc(-c3ccc(OC)nc3)cs2)c1 (centres undefined),·,7.0,·,1.6,·,·
COc1cc(NC(=O)c2cccc3c(-c4cnn(C)c4)coc23)cc(OC)c1OC,·,54.0*,·,14.9,·,·
COc1ccc(C2CC(C)(c3ccc(OC)cc3OC)Nc3ccccc3N2)c(OC)c1 (centres undefined),40.5,-3.7,38.0*,0.3,71.5*,13.0
CCN(CC)S(=O)(=O)c1ccc(N2CCN(c3ccccc3OC)CC2)c(N)c1,38.0,25.7,6.4,3.7,61.1*,-4.6
C=CCOc1ccc(/C=C2/C(=O)ON=C2C)cc1OC,5.6,18.5,-23.0,38.5*,-13.5,-8.2
C[C@@H]1ON(C)[C@H]2C[C@H]3c4[nH]c5c(-c6cccc(F)c6)cccc5c4CCN3C(=O)[C@@H]12,·,44.8,·,10.5,·,·
CC(=O)Nc1ccc(S(=O)(=O)NCC2CCN(C(=O)C(=O)c3cccs3)CC2)cc1,·,-7.0,·,3.7,·,·
S=C(CN1CCCC1=S)NCCc1ccccc1,11.0,-24.8,1.0,40.0*,9.8,4.7
O=C(NCc1cccs1)C1C(=O)Nc2ccccc2C(=O)N1C1CCCC1 (centres undefined),·,-30.7,·,2.2,·,·
CC(=O)c1c(C)[nH]c(C(=O)COC(=O)CNS(=O)(=O)c2ccccc2)c1C,2.6,-0.1,-8.3,6.8,-3.6,-12.1
c1ccc(CCN2CCN(c3ncnc4c3cnn4-c3ccccc3)CC2)cc1,11.7,32.1,-20.8,41.4*,-15.5,-13.7
COC(=O)C1=C(C)N(C)C(=NCc2ccccc2)NC1c1ccccc1C(F)(F)F (centres undefined),·,-15.4,·,3.0,·,·
O=C(O)Cn1c(SCCOc2ccccc2)nc2ccccc21,42.9*,-1.3,7.8,20.4,-11.2,-5.5
CN(C)c1ccc(/C=C/C(=O)c2ccc3c(c2)OCO3)cc1,11.5,39.9,112.5*,26.9,47.7*,·
COc1cc2c(cc1OC)CN(c1ccc3ccccc3n1)CC2,73.5*,1.6,-10.3,-1.4,-15.2,29.2
CCc1c(C2(O)CCCCC2)[nH]c2ccc(C(F)(F)F)cc12,58.6*,3.7,35.2,-0.8,40.1*,-16.1
CCn1c(Cn2nnc(-c3ccccc3)n2)nnc1SCC(=O)Nc1cccc(C(C)=O)c1,55.6*,7.4,8.2,2.8,-8.3,1.1
SMILES,OX1R antag-1,TAAR1 antag,OX1R antag-2,TAAR1 ag,CHO parental Ca,GPR7 antagonist
CCC(Sc1nc2ccsc2c(=O)n1Cc1ccc(C(=O)O)cc1)C(=O)Nc1cc(Cl)ccc1C (centres undefined),·,-11.2,·,4.4,·,·
CN(Cc1nc2ccccc2c(=O)[nH]1)C(=O)c1ccccc1OCc1ccc(Cl)cc1,55.6*,21.1,26.6,7.0,-24.6,·
N#C/C(=C\Nc1ccc2c(c1)OCCO2)C(=O)NCc1ccco1,8.3,0.5,-12.0,-2.2,-12.4,-7.9
CC(C)NC(=O)c1noc2cc([N+](=O)[O-])ccc12,67.2*,-4.8,-15.2,10.2,-5.2,-5.5
Cc1cccc(C)c1OCC(=O)Nc1cccc(-c2nnc(-c3ccccc3)o2)c1,9.7,-2.5,-30.6,12.2,-5.0,-6.4
COc1ccc(CCN(C)C(=S)NC(=O)c2ccc(F)cc2Cl)cc1OC,5.5,-3.3,-19.4,0.8,-19.4,2.6
